# ChEMBL document CHEMBL4715906, “Antileishmanial macrolides from ant-associated Streptomyces sp. ISID311” (Bioorg Med Chem, 2021)
# Active and inactive are the calls of the source. The calls are words filed in the database; no cut-off is given here.
# Experiments:
# Leishmania donovani [1] = test: Antileishmanial activity against Leishmania donovani MHOM/ET/67/HU3 axenic promastigotes assessed as parasite growth inhibition after 72 hrs by resorufin dye based fluorometric analysis; assay type: functional, organism-based; details: MHOM/ET/67/HU3, 72 h
# Procedure, shortened: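 Axenic promastigotes, 1×10^5 per well in log phase, in M199 pH 7.4 with 10% heat-inactivated FCS at 28 °C. Ten 2-fold dilutions from 0.125 to 64 µM (10 mM DMSO stocks) were incubated for 72 h; miltefosine was the reference. Alamar Blue was added for 3 h, read at ex 536/em 588 nm, normalized to untreated wells, and IC50 obtained by variable-slope fit.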
# Leishmania donovani [2] = test: Antileishmanial activity against Leishmania donovani MHOM/ET/67/HU3 amastigotes infected in human THP1 cells assessed as parasite growth inhibition after 120 hrs by giemsa staining based inverted microscopic analysis; assay type: functional, organism-based; details: MHOM/ET/67/HU3, THP-1, 120 h
# Procedure, shortened: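 THP-1 cells (2×10^4/well, RPMI-1640) were differentiated with PMA 20 ng/mL for 72 h at 37 °C, 5% CO2. They were infected with late-stage promastigotes (2×10^5/well) for 24 h, washed, then exposed to serial dilutions for 120 h with a miltefosine control. Cells were methanol-fixed and Giemsa-stained, and amastigotes per macrophage counted microscopically relative to untreated wells. IC50 was from a variable-slope fit.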
# [3] = Cytotoxicity against human THP1 cells assessed as growth inhibition after 120 hrs by Alamar blue dye based fluorometric analysis; assay type: cell-based; details: THP-1 cells
# Procedure, shortened: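 PMA-differentiated THP-1 cells (2×10^4/well, PMA 20 ng/mL, 72 h, 37 °C, 5% CO2) were exposed to serial dilutions for 120 h with a doxorubicin control. Alamar Blue was added for 3 h, read at ex 536/em 588 nm, and inhibition taken relative to untreated wells. IC50 was from a variable-slope fit; mean ± SD of 3 biological replicates.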
# [4] = Selectivity index, ratio of CC50 for human THP1 cells to IC50 for antileishmanial activity against Leishmania donovani MHOM/ET/67/HU3 amastigotes infected in human THP1 cells after 120 hrs; assay type: toxicity, cell-based; details: read-out: Ratio CC50/IC50
# Procedure, shortened: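 Index computed as CC50 in PMA-differentiated THP-1 cells (120 h Alamar Blue read-out) divided by IC50 against intracellular amastigotes in THP-1 (120 h exposure, Giemsa count).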
# Escovopsis [5] = test: Antifungal activity against Escovopsis ICBG1251 at 100 ug measured after 21 days by ISP-2 agar based assay; assay type: functional; details: dose 100.0 µg, time 21.0 day
# Procedure, shortened: (§1)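 Agar plug challenge on ISP-2: the producing bacterium was grown alone at plate centre for 7 days, then each fungal strain was point-inoculated 3 cm from centre. 100 µg of compound or miconazole was applied directly at plate centre. Plates were monitored for 21 days at 28 °C, with two replicates per sample–fungus pair.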
# Bacillus subtilis = test: Antibacterial activity against Bacillus subtilis NRS 231 by agar-based assay; assay type: functional, organism-based
# Pseudomonas aeruginosa = test: Antibacterial activity against Pseudomonas aeruginosa Boston 41501 by agar-based assay; assay type: functional, organism-based
# Escovopsis [6] = test: Antifungal activity against Escovopsis ICBG741 at 100 ug measured after 21 days by ISP-2 agar based assay; assay type: functional; details: dose 100.0 µg, time 21.0 day; procedure, shortened: as §1
# Escovopsis [7] = test: Antifungal activity against Escovopsis ICBG740 at 100 ug measured after 21 days by ISP-2 agar based assay; assay type: functional; details: dose 100.0 µg, time 21.0 day; procedure, shortened: as §1
# Escherichia coli = test: Antibacterial activity against Escherichia coli ATCC 25922 by agar-based assay; assay type: functional, organism-based
# Staphylococcus aureus = test: Antibacterial activity against methicillin-sensitive Staphylococcus aureus Wichita by agar-based assay; assay type: functional, organism-based
# Trichoderma = test: Antifungal activity against Trichoderma ICBG1100 at 100 ug measured after 21 days by ISP-2 agar based assay; assay type: functional, organism-based; details: dose 100.0 µg, time 21.0 day; procedure, shortened: as §1
# Cunninghamella = test: Antifungal activity against Cunninghamella ICBG752 at 100 ug measured after 21 days by ISP-2 agar based assay; assay type: functional, organism-based; details: dose 100.0 µg, time 21.0 day; procedure, shortened: as §1
# Escovopsis [8] = test: Antifungal activity against Escovopsis ICBG711 at 100 ug measured after 21 days by ISP-2 agar based assay; assay type: functional; details: dose 100.0 µg, time 21.0 day; procedure, shortened: as §1
SMILES,IC50 (Leishmania donovani [1]),IC50 (Leishmania donovani [2]),CC50 at 120 h [3],selectivity ratio at 120 h [4],Activity (Escovopsis [5]),Activity (Bacillus subtilis),Activity (Pseudomonas aeruginosa),Activity (Escovopsis [6]),Activity (Escovopsis [7]),Activity (Escherichia coli),Activity (Staphylococcus aureus),Activity (Trichoderma),Activity (Cunninghamella),Activity (Escovopsis [8])
CCCCCCCCCCCCCCCCOP(=O)([O-])OCC[N+](C)(C)C [MILTEFOSINE],4980 nM,5330 nM,60700 nM,11.4,,,,,,,,,,
CC[C@H](O[C@H]1C[C@@](C)(O)[C@H](O[C@H]2CC[C@H](OC(=O)[C@H](C)[C@H](O)c3ccc4c(c3)C(=O)C=C(C)C4=O)[C@@H](C)O2)[C@H](C)O1)[C@H](C)[C@H](O)[C@@H](C)[C@H](O)[C@H](C)[C@H]1OC(=O)/C=C/[C@H](C)[C@H](O)C[C@H](O)CCC[C@@H](O)CC[C@@H](C)[C@H](O)C(=O)[C@@]2(O)C[C@@H](O)C[C@@H](C[C@@H](O)C[C@H](O)C[C@H](O)CCC[C@H](O)[C@@H]3O[C@H]3[C@@H]1C)O2,34 nM,91 nM,6400 nM,70.3,Active,inactive,inactive,Active,Active,inactive,inactive,inactive,inactive,Active
CC[C@H](O[C@H]1C[C@@](C)(O)[C@H](O[C@H]2CC[C@H](OC(=O)[C@H](C)[C@H](O)c3ccc4c(c3)C(=O)C=C(C)C4=O)[C@@H](C)O2)[C@H](C)O1)[C@H](C)[C@H](O)[C@@H](C)[C@H](O)[C@H](C)[C@H]1OC(=O)/C=C/[C@H](C)[C@H](O)C[C@H](O)CCC[C@@H](O)CC[C@@H](C)[C@H](O)C(=O)[C@@]2(O)C[C@@H](O)C[C@@H](C[C@@H](O)C[C@H](O)C[C@H](O)CCC[C@H](O)/C=C/[C@@H]1C)O2,118 nM,2320 nM,11500 nM,4.94,Active,inactive,inactive,Active,Active,inactive,inactive,inactive,inactive,Active
CC[C@H](O[C@H]1C[C@@](C)(O)[C@H](O[C@H]2CC[C@H](OC(=O)[C@H](C)[C@H](O)c3ccc4c(c3)C(=O)C=C(C)C4=O)[C@@H](C)O2)[C@H](C)O1)[C@H](C)[C@H](O)[C@@H](C)[C@H](O)[C@H](C)[C@H]1OC(=O)/C=C/[C@H](C)[C@H](O)C[C@H](O)CCC[C@@H](O)CC[C@@H](C)[C@H](O)C(=O)[C@]2(O)O[C@H](C[C@@H](O)C[C@H](O)C[C@H](O)CCC[C@H](O)[C@@H]3O[C@H]3[C@@H]1C)C[C@H](O)[C@H]2O,46 nM,73 nM,6070 nM,83.2,Active,inactive,inactive,Active,Active,inactive,inactive,inactive,inactive,Active
COc1cccc2c1C(=O)c1c(O)c3c(c(O)c1C2=O)C[C@@](O)(C(=O)CO)C[C@@H]3O[C@H]1C[C@H](N)[C@H](O)[C@H](C)O1 [DOXORUBICIN],,,580 nM,,,,,,,,,,,
